Source: the M2OR odorant receptor database

Tests used:
Settings in all cases: stereoisomer not certain
OR10G2 (Homo sapiens) = biological target: T1, OR10G2 (Homo sapiens) (UniProt Q8NGC3)
T1 sequence (whole entry): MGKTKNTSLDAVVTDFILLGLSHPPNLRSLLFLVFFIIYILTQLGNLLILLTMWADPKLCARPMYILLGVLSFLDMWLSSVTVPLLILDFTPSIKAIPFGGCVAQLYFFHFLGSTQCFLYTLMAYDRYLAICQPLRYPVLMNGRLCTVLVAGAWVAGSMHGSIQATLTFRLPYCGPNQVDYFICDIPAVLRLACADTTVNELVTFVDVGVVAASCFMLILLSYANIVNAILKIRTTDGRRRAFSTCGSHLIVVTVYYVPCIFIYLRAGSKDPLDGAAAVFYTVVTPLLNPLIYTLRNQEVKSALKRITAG
Outline: (§1)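 Each entry records the cell line, G-protein, co-transfected protein and tags used. Methods varied with the source, often transient luciferase assays in mammalian cell lines. A receptor–molecule pair is called responsive (active) if the original authors judged its signal statistically different from baseline and non-responsive (inactive) otherwise.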

OR10G3 (Homo sapiens) = biological target: T2, OR10G3 (Homo sapiens) (UniProt Q8NGC4)
T2 sequence (whole entry): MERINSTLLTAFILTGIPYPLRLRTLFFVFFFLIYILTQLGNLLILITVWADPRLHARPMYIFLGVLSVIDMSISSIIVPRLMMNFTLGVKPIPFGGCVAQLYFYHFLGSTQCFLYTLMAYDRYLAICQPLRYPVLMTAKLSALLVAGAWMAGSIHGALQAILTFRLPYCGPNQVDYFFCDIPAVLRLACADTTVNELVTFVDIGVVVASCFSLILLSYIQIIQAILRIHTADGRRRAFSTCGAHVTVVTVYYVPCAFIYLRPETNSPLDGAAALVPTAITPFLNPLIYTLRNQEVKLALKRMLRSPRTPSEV
Outline: as §1

OR10G4 (Homo sapiens) = biological target: T3, OR10G4 (Homo sapiens) (UniProt Q8NGN3)
T3 sequence (whole entry): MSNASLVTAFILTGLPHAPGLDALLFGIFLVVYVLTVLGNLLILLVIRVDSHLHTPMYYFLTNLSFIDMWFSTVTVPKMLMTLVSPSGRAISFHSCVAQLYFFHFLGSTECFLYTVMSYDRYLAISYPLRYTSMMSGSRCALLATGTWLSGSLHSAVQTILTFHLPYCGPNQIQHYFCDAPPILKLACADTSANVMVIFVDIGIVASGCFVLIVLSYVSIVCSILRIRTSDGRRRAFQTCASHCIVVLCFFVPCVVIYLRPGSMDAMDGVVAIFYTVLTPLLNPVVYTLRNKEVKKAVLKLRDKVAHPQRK
Outline: as §1

OR10G6 (Homo sapiens) = biological target: T4, OR10G6 (Homo sapiens) (UniProt Q8NH81)
T4 sequence (whole entry): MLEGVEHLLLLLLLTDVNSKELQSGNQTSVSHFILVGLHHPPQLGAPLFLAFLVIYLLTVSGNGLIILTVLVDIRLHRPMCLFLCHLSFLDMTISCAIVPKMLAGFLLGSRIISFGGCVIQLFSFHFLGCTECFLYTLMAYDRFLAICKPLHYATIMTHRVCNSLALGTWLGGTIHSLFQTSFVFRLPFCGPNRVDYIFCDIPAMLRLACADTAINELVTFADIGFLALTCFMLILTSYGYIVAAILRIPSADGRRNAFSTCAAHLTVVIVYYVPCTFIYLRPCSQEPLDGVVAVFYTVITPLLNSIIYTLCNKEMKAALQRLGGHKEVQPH
Outline: as §1

OR10G7 (Homo sapiens) = biological target: T5, OR10G7 (Homo sapiens) (UniProt Q8NGN6)
T5 sequence (whole entry): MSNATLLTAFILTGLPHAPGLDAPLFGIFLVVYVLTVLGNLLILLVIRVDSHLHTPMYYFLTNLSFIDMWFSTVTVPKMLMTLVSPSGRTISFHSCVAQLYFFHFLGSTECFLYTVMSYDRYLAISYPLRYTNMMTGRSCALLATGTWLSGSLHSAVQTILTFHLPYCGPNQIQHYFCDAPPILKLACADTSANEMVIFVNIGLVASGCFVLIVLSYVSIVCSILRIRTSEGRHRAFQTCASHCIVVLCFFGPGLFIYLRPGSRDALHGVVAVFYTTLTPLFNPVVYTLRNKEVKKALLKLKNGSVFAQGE
Outline: as §1

OR10G8 (Homo sapiens) = biological target: T6, OR10G8 (Homo sapiens) (UniProt Q8NGN5)
T6 sequence (whole entry): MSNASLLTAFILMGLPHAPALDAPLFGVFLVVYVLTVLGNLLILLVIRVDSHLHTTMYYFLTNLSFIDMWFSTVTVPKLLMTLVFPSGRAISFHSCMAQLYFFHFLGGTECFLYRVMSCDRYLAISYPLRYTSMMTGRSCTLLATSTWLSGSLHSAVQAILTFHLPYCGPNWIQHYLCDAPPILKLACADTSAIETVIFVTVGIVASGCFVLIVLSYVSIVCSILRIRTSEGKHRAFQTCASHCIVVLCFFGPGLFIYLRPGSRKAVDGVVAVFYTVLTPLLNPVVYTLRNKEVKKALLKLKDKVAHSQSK
Outline: as §1

OR10G9 (Homo sapiens) = biological target: T7, OR10G9 (Homo sapiens) (UniProt Q8NGN4)
T7 sequence (whole entry): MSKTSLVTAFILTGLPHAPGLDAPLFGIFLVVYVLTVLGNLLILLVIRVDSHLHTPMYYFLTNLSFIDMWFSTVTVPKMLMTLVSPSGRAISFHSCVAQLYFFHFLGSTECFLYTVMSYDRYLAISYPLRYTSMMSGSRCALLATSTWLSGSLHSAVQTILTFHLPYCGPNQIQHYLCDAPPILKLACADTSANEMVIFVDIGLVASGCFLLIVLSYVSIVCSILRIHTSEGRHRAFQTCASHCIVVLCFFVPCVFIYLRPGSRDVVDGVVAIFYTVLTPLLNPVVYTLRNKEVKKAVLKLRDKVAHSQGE
Outline: as §1

OR10H1 (Homo sapiens) = biological target: T8, OR10H1 (Homo sapiens) (UniProt Q9Y4A9)
T8 sequence (whole entry): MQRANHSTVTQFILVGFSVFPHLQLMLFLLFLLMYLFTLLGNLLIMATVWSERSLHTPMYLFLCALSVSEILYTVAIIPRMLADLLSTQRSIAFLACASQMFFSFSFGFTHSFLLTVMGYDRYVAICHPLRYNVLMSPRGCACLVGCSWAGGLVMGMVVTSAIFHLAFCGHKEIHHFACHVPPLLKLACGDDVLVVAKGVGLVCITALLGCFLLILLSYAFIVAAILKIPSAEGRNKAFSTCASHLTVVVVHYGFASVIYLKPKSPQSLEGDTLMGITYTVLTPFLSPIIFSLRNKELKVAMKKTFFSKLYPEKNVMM
Outline: as §1

OR10H2 (Homo sapiens) = biological target: T9, OR10H2 (Homo sapiens) (UniProt O60403)
T9 sequence (whole entry): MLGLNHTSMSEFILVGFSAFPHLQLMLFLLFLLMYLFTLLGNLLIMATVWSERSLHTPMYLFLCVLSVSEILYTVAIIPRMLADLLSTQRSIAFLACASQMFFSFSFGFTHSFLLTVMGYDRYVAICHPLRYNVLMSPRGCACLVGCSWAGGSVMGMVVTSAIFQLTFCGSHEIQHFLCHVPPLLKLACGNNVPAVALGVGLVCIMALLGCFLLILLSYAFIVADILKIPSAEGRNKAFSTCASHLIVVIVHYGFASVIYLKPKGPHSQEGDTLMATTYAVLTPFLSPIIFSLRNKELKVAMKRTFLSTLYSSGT
Outline: as §1

OR10H3 (Homo sapiens) = biological target: T10, OR10H3 (Homo sapiens) (UniProt O60404)
T10 sequence (whole entry): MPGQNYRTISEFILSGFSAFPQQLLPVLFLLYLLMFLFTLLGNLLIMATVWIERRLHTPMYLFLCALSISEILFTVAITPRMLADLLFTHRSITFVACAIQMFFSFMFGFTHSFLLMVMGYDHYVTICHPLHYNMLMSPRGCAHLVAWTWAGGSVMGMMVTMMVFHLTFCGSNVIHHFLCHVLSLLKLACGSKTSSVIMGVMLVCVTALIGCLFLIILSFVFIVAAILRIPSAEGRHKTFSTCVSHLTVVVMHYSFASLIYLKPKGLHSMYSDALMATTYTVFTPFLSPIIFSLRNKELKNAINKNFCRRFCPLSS
Outline: as §1

OR10H4 (Homo sapiens) = biological target: T11, OR10H4 (Homo sapiens) (UniProt Q8NGA5)
T11 sequence (whole entry): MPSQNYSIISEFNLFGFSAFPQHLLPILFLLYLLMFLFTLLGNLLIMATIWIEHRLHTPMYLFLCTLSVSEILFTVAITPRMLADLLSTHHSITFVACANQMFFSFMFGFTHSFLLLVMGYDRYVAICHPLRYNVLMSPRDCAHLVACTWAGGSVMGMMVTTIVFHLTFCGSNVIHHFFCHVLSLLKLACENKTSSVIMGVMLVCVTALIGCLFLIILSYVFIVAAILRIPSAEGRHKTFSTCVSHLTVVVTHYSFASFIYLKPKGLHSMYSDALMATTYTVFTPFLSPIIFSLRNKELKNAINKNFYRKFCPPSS
Outline: as §1

OR10H5 (Homo sapiens) = biological target: T12, OR10H5 (Homo sapiens) (UniProt Q8NGA6)
T12 sequence (whole entry): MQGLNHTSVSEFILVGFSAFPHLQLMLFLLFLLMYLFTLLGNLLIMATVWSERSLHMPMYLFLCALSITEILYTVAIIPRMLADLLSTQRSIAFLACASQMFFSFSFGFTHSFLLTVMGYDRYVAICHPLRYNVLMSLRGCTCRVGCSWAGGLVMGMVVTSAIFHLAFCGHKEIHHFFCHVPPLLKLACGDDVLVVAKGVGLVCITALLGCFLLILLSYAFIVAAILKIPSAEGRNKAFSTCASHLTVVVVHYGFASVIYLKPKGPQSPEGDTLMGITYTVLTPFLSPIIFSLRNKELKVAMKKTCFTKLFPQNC
Outline: as §1

OR10J1 (Homo sapiens) = biological target: T13, OR10J1 (Homo sapiens) (UniProt P30954)
T13 sequence (whole entry): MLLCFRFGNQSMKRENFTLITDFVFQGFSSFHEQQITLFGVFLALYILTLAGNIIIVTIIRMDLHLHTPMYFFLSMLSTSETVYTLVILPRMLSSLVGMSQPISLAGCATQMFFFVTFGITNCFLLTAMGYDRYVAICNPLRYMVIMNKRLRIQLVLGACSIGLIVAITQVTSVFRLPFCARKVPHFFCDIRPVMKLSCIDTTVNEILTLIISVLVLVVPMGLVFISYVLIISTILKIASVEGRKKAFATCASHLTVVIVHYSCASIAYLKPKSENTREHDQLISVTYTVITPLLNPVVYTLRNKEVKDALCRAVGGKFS
Outline: as §1

OR10J3 (Homo sapiens) = biological target: T14, OR10J3 (Homo sapiens) (UniProt Q5JRS4)
T14 sequence (whole entry): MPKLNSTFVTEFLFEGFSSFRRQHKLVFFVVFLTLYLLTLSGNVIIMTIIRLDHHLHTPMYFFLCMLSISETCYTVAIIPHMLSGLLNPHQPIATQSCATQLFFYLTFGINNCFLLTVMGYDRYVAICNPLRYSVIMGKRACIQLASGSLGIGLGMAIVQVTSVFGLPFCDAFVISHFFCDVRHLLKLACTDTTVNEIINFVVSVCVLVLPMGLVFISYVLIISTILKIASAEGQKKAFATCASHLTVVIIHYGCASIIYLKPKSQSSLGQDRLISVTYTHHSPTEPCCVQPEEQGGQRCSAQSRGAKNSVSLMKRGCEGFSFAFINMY
Outline: as §1

OR10J5 (Homo sapiens) = biological target: T15, OR10J5 (Homo sapiens) (UniProt Q8NHC4)
T15 sequence (whole entry): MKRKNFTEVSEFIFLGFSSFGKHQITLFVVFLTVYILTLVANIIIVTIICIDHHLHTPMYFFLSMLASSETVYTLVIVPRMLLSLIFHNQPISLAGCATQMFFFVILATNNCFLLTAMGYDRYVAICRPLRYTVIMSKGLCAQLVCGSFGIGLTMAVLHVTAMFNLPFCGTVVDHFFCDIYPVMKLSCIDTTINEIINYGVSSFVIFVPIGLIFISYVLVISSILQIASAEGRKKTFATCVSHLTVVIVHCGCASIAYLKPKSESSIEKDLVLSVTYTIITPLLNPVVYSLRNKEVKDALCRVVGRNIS
Outline: as §1

OR10K1 (Homo sapiens) = biological target: T16, OR10K1 (Homo sapiens) (UniProt Q8NGX5)
T16 sequence (whole entry): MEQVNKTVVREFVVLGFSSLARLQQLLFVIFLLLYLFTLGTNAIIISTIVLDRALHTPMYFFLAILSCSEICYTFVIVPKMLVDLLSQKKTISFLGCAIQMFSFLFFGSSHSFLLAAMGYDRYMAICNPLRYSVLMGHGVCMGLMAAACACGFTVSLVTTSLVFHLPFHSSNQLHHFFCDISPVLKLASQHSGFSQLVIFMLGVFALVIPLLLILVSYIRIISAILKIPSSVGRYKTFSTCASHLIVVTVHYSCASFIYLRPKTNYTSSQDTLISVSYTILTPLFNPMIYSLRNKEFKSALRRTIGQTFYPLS
Outline: as §1

OR10P1 (Homo sapiens) = biological target: T17, OR10P1 (Homo sapiens) (UniProt Q8NGE3)
T17 sequence (whole entry): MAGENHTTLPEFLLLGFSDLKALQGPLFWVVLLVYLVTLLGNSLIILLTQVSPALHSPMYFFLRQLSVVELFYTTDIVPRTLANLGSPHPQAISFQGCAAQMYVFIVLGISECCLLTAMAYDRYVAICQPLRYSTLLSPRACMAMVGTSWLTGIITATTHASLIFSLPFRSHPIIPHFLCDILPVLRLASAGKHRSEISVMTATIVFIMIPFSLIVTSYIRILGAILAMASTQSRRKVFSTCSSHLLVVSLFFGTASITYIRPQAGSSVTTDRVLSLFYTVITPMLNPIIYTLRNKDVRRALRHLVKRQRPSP
Outline: as §1

OR10Q1 (Homo sapiens) = biological target: T18, OR10Q1 (Homo sapiens) (UniProt Q8NGQ4)
T18 sequence (whole entry): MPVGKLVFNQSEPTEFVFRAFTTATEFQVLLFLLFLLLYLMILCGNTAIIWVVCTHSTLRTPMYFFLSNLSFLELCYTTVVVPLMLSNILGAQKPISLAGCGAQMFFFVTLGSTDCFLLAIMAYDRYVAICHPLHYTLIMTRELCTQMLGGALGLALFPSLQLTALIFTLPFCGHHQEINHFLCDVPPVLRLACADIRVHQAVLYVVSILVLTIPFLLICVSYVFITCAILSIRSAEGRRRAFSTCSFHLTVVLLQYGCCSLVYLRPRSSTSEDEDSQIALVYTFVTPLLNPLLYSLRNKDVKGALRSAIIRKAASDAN
Outline: as §1

Measured: odorant receptor agonist call

Cc1cnc(C)c(C)n1
inactive: all assays above
